Results reported in ChEMBL document CHEMBL2311315, “Radiosynthesis and evaluation of [¹¹C-carbonyl]-labeled carbamates as fatty acid amide hydrolase radiotracers for positron emission tomography” (J Med Chem, 2013).

Columns and labels:
[1] = Half life in phosphate buffer at pH 7.4 by HPLC analysis; type: physicochemical
[2] = 1-octanol-phosphate buffer partition coefficient, log D of the compound at pH 7.4; type: physicochemical; conditions: octanol/water
Method in brief: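 Radiotracer partitioned between 1-octanol and 0.02 M phosphate buffer, pH 7.4. Each determination replicated six times.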

[3] = target: T1, Fatty-acid amide hydrolase 1 (Rattus norvegicus) (UniProt P97612); experiment: Inhibition of FAAH-mediated [3H]anandamide hydrolysis in rat brain homogenate assessed as [3H]ethanolamine production at 100 nM incubated for 60 mins prior to substrate addition measured after 10 mins by liquid scintillation counting analysis relative to control; type: tissue-based
T1 sequence (whole entry): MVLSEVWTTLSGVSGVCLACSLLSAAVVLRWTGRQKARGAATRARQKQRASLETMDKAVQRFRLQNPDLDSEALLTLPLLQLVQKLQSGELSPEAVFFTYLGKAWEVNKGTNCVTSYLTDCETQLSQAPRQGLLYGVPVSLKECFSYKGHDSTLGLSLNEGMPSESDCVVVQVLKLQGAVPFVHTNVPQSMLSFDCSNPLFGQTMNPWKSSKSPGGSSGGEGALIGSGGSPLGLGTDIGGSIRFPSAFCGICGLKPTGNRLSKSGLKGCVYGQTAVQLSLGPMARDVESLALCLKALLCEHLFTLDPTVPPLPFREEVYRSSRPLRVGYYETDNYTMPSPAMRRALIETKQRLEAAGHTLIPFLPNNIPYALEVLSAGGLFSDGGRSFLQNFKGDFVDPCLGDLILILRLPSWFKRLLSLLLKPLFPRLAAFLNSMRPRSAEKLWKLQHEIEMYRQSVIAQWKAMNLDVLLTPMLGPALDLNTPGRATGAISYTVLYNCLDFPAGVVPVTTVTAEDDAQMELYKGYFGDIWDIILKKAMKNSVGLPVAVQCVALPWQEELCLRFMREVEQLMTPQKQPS
Method in brief: (§1)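 Rat brain homogenate (0.5 μg protein) preincubated with inhibitor 60 min, then 0.5 μM [3H]anandamide (ethanolamine-labelled) added and incubated a further 10 min at 37 °C. Reaction stopped with charcoal in 0.5 M HCl; aqueous [3H]ethanolamine counted by liquid scintillation with quench correction. Values are % inhibition ± SEM, n = 3.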

[4] = target: T1, Fatty-acid amide hydrolase 1 (Rattus norvegicus); experiment: Inhibition of FAAH-mediated [3H]anandamide hydrolysis in rat brain homogenate assessed as [3H]ethanolamine production at 10 nM incubated for 60 mins prior to substrate addition measured after 10 mins by liquid scintillation counting analysis relative to control; type: tissue-based; method in brief: as §1
[5] = target: T1, Fatty-acid amide hydrolase 1 (Rattus norvegicus); experiment: Inhibition of FAAH-mediated [3H]anandamide hydrolysis in rat brain homogenate assessed as [3H]ethanolamine production at 1 nM incubated for 60 mins prior to substrate addition measured after 10 mins by liquid scintillation counting analysis relative to control; type: tissue-based
Method in brief: (§2)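 Rat brain homogenate (0.5 μg protein) preincubated with inhibitor 60 min, then 0.5 μM [3H]anandamide (ethanolamine-labelled) added and incubated a further 10 min at 37 °C. Reaction stopped with charcoal in 0.5 M HCl; aqueous [3H]ethanolamine counted by liquid scintillation with quench correction.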

[6] = target: T1, Fatty-acid amide hydrolase 1 (Rattus norvegicus); experiment: Inhibition of FAAH-mediated [3H]anandamide hydrolysis in rat brain homogenate assessed as [3H]ethanolamine production at 0.1 nM incubated for 60 mins prior to substrate addition measured after 10 mins by liquid scintillation counting analysis relative to control; type: tissue-based; method in brief: as §2
Plasma = experiment: Percentage unbound in human plasma after 10 mins by ultrafiltration method; type: ADME, cell-free
Method in brief: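 Human plasma from 6 blood samples was spiked with [11C]-radiotracer, held 10 min at ambient temperature, then ultrafiltered by centrifugation. Ultrafiltrate and plasma were counted and weighed. Binding to the device was corrected using pH 7.4 phosphate buffer in place of plasma.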

Rattus norvegicus = experiment: Biodistribution in URB597-pretreated Sprague-Dawley rat brain parenchyma at 0.3 to 0.8 nmol, iv administered 30 mins after […]-treatment measured after 60 mins by gamma counting analysis; type: ADME, organism-based; conditions: in vivo, 1 h
Method in brief: (§3)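 Rats (n = 3–4) were injected iv with [11C]-radiotracer as in the biodistribution procedure. At various times, whole brain was homogenized and exhaustively extracted with aqueous acetonitrile. Extracted (unbound) and tissue-bound radioactivity were counted. Binding rate was fitted to a one-phase exponential association, Y = Ymax(1 − exp(−KX)). Blocking used ip pretreatment with the FAAH inhibitor.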

[7] = Half life in URB597-pretreated Sprague-Dawley rat brain parenchyma at 0.3 to 0.8 nmol, iv administered 30 mins after […]-treatment; type: ADME, organism-based; method in brief: as §3
Brain [8] = experiment: Drug uptake in URB597-pretreated Sprague-Dawley rat brain parenchyma at 0.3 to 0.8 nmol, iv administered 30 mins after […]-treatment measured after 40 mins by gamma counting analysis; type: ADME, organism-based; conditions: in vivo; method in brief: as §3
Brain [9] = experiment: Drug uptake in URB597-pretreated Sprague-Dawley rat brain parenchyma at 0.3 to 0.8 nmol, iv administered 30 mins after […]-treatment measured after 5 mins by gamma counting analysis; type: ADME, organism-based; conditions: in vivo; method in brief: as §3
Cortex [10] = experiment: Biodistribution in URB597-pretreated Sprague-Dawley rat brain cortex at 0.3 to 0.8 nmol, iv administered 30 mins after URB597-treatment measured after 40 mins by gamma counting analysis; type: ADME, organism-based; conditions: in vivo
Method in brief: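 Rats received 2 mg/kg ip (2 mL/kg saline with Tween 80) of the FAAH inhibitor, or vehicle alone, 30 min before tracer. Tracer was 30–60 MBq iv by tail vein (0.3–0.8 nmol; buffered saline, 0.5% Tween 80), n = 5. Cortex was excised at 40 min, weighed, gamma counted and decay-corrected. Reported as SUV, mean ± SD. Compared with vehicle by Student's t test.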

Hypothalamus [11] = experiment: Biodistribution in Sprague-Dawley rat brain hypothalamus at 0.3 to 0.8 nmol, iv after 40 mins by gamma counting analysis; type: ADME, organism-based; conditions: in vivo
Method in brief: (§4)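 Conscious male Sprague–Dawley rats (300–350 g), n = 5 per time point, received 30–60 MBq [11C]-radiotracer (70–170 GBq/μmol; 0.3–0.8 nmol) iv by tail vein in buffered saline with 0.5% Tween 80. Decapitated at 2 or 40 min. Dissected regions were weighed and gamma counted, decay-corrected to injection. Reported as SUV (%ID/g […]), mean ± SD.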

Hypothalamus [12] = experiment: Biodistribution in Sprague-Dawley rat brain hypothalamus at 0.3 to 0.8 nmol, iv after 2 mins by gamma counting analysis; type: ADME, organism-based; conditions: in vivo; method in brief: as §4
Cortex [13] = experiment: Biodistribution in Sprague-Dawley rat brain cortex at 0.3 to 0.8 nmol, iv after 40 mins by gamma counting analysis; type: ADME, organism-based; conditions: in vivo; method in brief: as §4
Cortex [14] = experiment: Biodistribution in Sprague-Dawley rat brain cortex at 0.3 to 0.8 nmol, iv after 2 mins by gamma counting analysis; type: ADME, organism-based; conditions: in vivo; method in brief: as §4
[15] = target: T1, Fatty-acid amide hydrolase 1 (Rattus norvegicus); experiment: Ratio of IC50 for FAAH in rat brain homogenate in the absence of preincubation phase to IC50 for FAAH in rat brain homogenate after 45 mins preincubation phase; type: tissue-based
[16] = target: T2, Fatty-acid amide hydrolase 1 (Rattus norvegicus, UniProt P97612); experiment: Inhibition of FAAH-mediated [3H]anandamide hydrolysis in rat brain homogenate assessed as [3H]ethanolamine production incubated for 45 mins prior to substrate addition measured after 10 mins by liquid scintillation counting analysis; type: tissue-based
T2 sequence (P97612 whole entry): T1 sequence (whole entry)
Method in brief: (§5)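 Rat brain homogenate (0.5 μg protein) preincubated with inhibitor at 37 °C for 45 or 90 min, eight concentrations over 0.1–30 nM or six over 1–50 nM. Then 0.5 μM [3H]anandamide added for a further 10 min at 37 °C. Charcoal/HCl stop; [3H]ethanolamine in aqueous phase counted by scintillation. pI50 ± value reported, converted to IC50.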

[17] = target: T2, Fatty-acid amide hydrolase 1; experiment: Inhibition of FAAH-mediated [3H]anandamide hydrolysis in rat brain homogenate assessed as [3H]ethanolamine production incubated for 90 mins prior to substrate addition measured after 10 mins by liquid scintillation counting analysis; type: tissue-based; method in brief: as §5

Structure (SMILES)	t1/2 [1]	logD [2]	inhibition [3]	inhibition [4]	inhibition [5]	inhibition [6]	SUV (Cortex [10])	SUV (Hypothalamus [11])	SUV (Hypothalamus [12])	Drug uptake (Cortex [13])	SUV (Cortex [13])	SUV (Cortex [14])	further results
O=C(NC1CCC1)Oc1ccc(O)c(-c2ccccc2)c1	89 h	3.42	101%	70%	8%	-0.1%							
CCCCCCNC(=O)Oc1ccc(O)c(-c2ccccc2)c1	77 h	3.67	100%	97%	44%	9%							Fu (Plasma): 0.35%
CN1CCC(NC(=O)Oc2ccc(O)c(-c3ccccc3)c2)CC1	25 h		12%	1%	-0.5%	2%							
NC(=O)c1cccc(-c2cccc(OC(=O)NC3CCCCC3)c2)c1 [URB-597]	19 h	3.61											Fu (Plasma): 0.48%
O=[11C](NC1CCCC1)Oc1ccc(O)c(-c2ccccc2)c1							0.33	1.22	1.87	80%	3.09	2.36	Drug uptake (Rattus norvegicus): 90%; half-life [7]: 5.5 min; Drug uptake (Brain [8]): Not Active; Drug uptake (Brain [9]): Not Active
O=C(NC1CCCC1)Oc1ccc(O)c(-c2ccccc2)c1	138 h	2.8	99%	80%	15%	-8%							
O=[11C](NC1CCC1)Oc1ccc(O)c(-c2ccccc2)c1							0.23	1.48	1.81	80%	3.37	2.68	
NC(=O)c1cccc(-c2cccc(O[11C](=O)NC3CCCCC3)c2)c1							0.17	0.51	0.47	80%	0.94	0.79	
CCCCCCN[11C](=O)Oc1ccc(O)c(-c2ccccc2)c1							0.27	1.25	1.21	80%	2.49	1.63	
O=C(NC1CCCCC1)Oc1ccc(O)c(-c2ccccc2)c1	121 h	2.85	101%	69%	4%	-2%							Ratio IC50 [15]: 4; IC50 [16]: 9.4 nM; IC50 [17]: 4.9 nM; Fu (Plasma): 0.75%
O=C(NC1CCCC1)Oc1cccc(C2=NCCO2)c1	4.6 h	2.35	99%	40%	4%	-2%							
CCCCCCNC(=O)Oc1cccc(C2=NCCO2)c1	8.7 h	3.33	100%	100%	74%	9%							Ratio IC50 [15]: 4; IC50 [16]: 1.2 nM; IC50 [17]: 0.55 nM
CN1CCC(NC(=O)Oc2cccc(C3=NCCO3)c2)CC1	0.8 h		8%	3%	12%	6%							
CN1CCC(NC(=O)Oc2cccc(-c3ccccc3)c2)CC1			13%	6%	9%	6%							
O=[11C](NC1CCCCC1)Oc1ccc(O)c(-c2ccccc2)c1							0.36	1.14	1.61	80%	2.49	2.4	Drug uptake (Rattus norvegicus): 90%; half-life [7]: 6.6 min
O=C(NC1CCCCC1)Oc1cccc(C2=NCCO2)c1	5.1 h	3.01	99%	97%	31%	0.2%							
